What was measured:
[1] = Cytotoxicity against mouse B16F10 cells after 48 hrs by MTT assay; type: functional, cell-based; conditions: B16-F10, 48 h
Outline: (§1)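 Cells seeded in 96-well plates, exposed to compounds at various concentrations for 48 h at 37°C, 5% CO2. MTT (0.5 mg/mL) then added for 4 h, supernatant removed, formazan dissolved in DMSO, absorbance read at 570 nm. Percent inhibition of proliferation calculated per concentration; IC50 derived from dose-dependent response.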

HepG2 = assay: Cytotoxicity against human HepG2 cells after 48 hrs by MTT assay; type: functional, cell-based; conditions: HepG2, 48 h; outline: as §1

Structure (SMILES)	IC50 [1]	IC50 (HepG2)
C[C@@]12CC[C@@H]3[C@@](CC[C@H]4[C@@]3(C)CCC[C@@]4(C)C(=O)NCC(=O)OCCOc3no[n+]([O-])c3S(=O)(=O)c3ccccc3)(CC(=O)O1)C2	3.52 µM	–
C[C@@]12CC[C@@H]3[C@@](CC[C@H]4[C@@]3(C)CCC[C@@]4(C)C(=O)NCC(=O)OCCOc3no[n+]([O-])c3S(=O)(=O)c3ccccc3)(CC1=O)C2	2.76 µM	> 50 µM
C[C@@]12CC[C@@H]3[C@@](CC[C@H]4[C@@]3(C)CCC[C@@]4(C)C(=O)NCC(=O)OCCCOc3no[n+]([O-])c3S(=O)(=O)c3ccccc3)(CC1=O)C2	8.06 µM	–
C[C@@]12CC[C@@H]3[C@@](CC[C@H]4[C@@]3(C)CCC[C@@]4(C)C(=O)NCC(=O)OCC#CCOc3no[n+]([O-])c3S(=O)(=O)c3ccccc3)(CC1=O)C2	0.25 µM	4.24 µM
C[C@@]12CC[C@@H]3[C@@](CC[C@H]4[C@@]3(C)CCC[C@@]4(C)C(=O)NCC(=O)OCCCOc3no[n+]([O-])c3S(=O)(=O)c3ccccc3)(CC(=O)O1)C2	2.05 µM	–
C[C@]12CC[C@@H]3[C@](CC[C@H]4[C@@]3(C)CCC[C@@]4(C)C(=O)NCC(=O)OCCCCOc3no[n+]([O-])c3S(=O)(=O)c3ccccc3)(C1)C(C=O)O2 (some centres not stated)	5.21 µM	–
C=C1C(=O)[C@@]2(C)CC[C@@H]3[C@]1(CC[C@H]1[C@@]3(C)CCC[C@@]1(C)C(=O)NCC(=O)OCCOc1no[n+]([O-])c1S(=O)(=O)c1ccccc1)C2	1.01 µM	7.13 µM
C=C1C(=O)[C@@]2(C)CC[C@@H]3[C@]1(CC[C@H]1[C@@]3(C)CCC[C@@]1(C)C(=O)NCC(=O)OCCCOc1no[n+]([O-])c1S(=O)(=O)c1ccccc1)C2	0.016 µM	38.6 µM
C=C[C@]12CC[C@H]3[C@@](C)(CCC[C@@]3(C)C(=O)O)[C@@H]1CC[C@](C)(COC(=O)CCC(=O)OCCOc1no[n+]([O-])c1S(=O)(=O)c1ccccc1)C2	1.98 µM	6.44 µM
C=C[C@]12CC[C@H]3[C@@](C)(CCC[C@@]3(C)C(=O)O)[C@@H]1CC[C@](C)(COC(=O)CCC(=O)OCCCOc1no[n+]([O-])c1S(=O)(=O)c1ccccc1)C2	> 50 µM	–
C=C[C@]12CC[C@H]3[C@@](C)(CCC[C@@]3(C)C(=O)O)[C@@H]1CC[C@](C)(COC(=O)CCC(=O)OCC#CCOc1no[n+]([O-])c1S(=O)(=O)c1ccccc1)C2	3.84 µM	7.54 µM
COC(=O)[C@]1(C)CCC[C@@]2(C)[C@@H]3CC[C@@]4(C)C[C@]3(CC[C@@H]21)C/C4=N\OC(=O)CCC(=O)OCCOc1no[n+]([O-])c1S(=O)(=O)c1ccccc1	–	30.2 µM
COC(=O)[C@]1(C)CCC[C@@]2(C)[C@@H]3CC[C@@]4(C)C[C@]3(CC[C@@H]21)C/C4=N\OC(=O)CCC(=O)OCCCOc1no[n+]([O-])c1S(=O)(=O)c1ccccc1	–	33.4 µM
COC(=O)[C@]1(C)CCC[C@@]2(C)[C@@H]3CC[C@@]4(C)C[C@]3(CC[C@@H]21)C/C4=N\OC(=O)CCC(=O)OCCCCOc1no[n+]([O-])c1S(=O)(=O)c1ccccc1	–	5.16 µM
COC(=O)[C@]1(C)CCC[C@@]2(C)[C@@H]3CC[C@@]4(C)C[C@]3(CC[C@@H]21)C/C4=N\OC(=O)CCC(=O)OCCOCCOc1no[n+]([O-])c1S(=O)(=O)c1ccccc1	2.12 µM	2.75 µM
COC(=O)[C@]12CCC(C)(C)C[C@H]1[C@H]1C(=O)C=C3[C@@]4(C)C=C(C#N)C(=O)C(C)(C)[C@@H]4CC[C@@]3(C)[C@]1(C)CC2 [BARDOXOLONE METHYL]	5.85 µM	4.99 µM
CC[C@@]1(O)C(=O)OCc2c1cc1n(c2=O)Cc2cc3ccccc3nc2-1 [CAMPTOTHECIN]	2.78 µM	–
C[C@@]12CC[C@@H]3[C@@](CC[C@H]4[C@@]3(C)CCC[C@@]4(C)C(=O)O)(CC1=O)C2 [ISOSTEVIOL]	> 100 µM	> 100 µM

From ChEMBL document CHEMBL3259691, “Synthesis and cytotoxic activity of nitric oxide-releasing isosteviol derivatives” (Bioorg Med Chem Lett, 2014)
